High-throughput results: PubChem, Broad Institute
RAD54 branch – blocks human RAD54 Holliday junction branch migration; inhibition, % at 10.4 µM; FAM/BHQ fluorescence; 360,000 tested, 0.14% active; Q92698;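 active = mean normalized replicate activity at least 40 and at least half of replicates scoring 40 or more; inconclusive = only one of the two criteria met; inactive = mean below 40 and under half of replicates reaching 40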;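 note: 0% = median of neutral control wells and 100% = median of positive control wells; inhibitors cause a drop in the FAM fluorescence signal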
Ecoli rRNA inh – selective bacterial rRNA inhibition in E. coli | E. coli WT GFP vs humanized-ribosome RFP mutants, fluorescence, 24 h; active compounds read low; DMSO median 0, no signal -100 | GFP signal change (wild-type ribosome), % (no concentration beside the values) | 350,000 tested, 1.6% active | AID 720706;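 active = significant combined selectivity score with lowered wild-type GFP, culture density cut under 30%, mutant RFP and density less affected; inactive = any of these conditions unmet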
AF4-AF9 inh – MLL-AF4/AF9 protein interaction inhibition; AlphaScreen, biotin-AF4 peptide binding to FLAG-AF9; 350,000 tested, 0.47% active; P42568; inhibition, % at 10 µM;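 active = every replicate reaching a set inhibition limit, whatever the replicate mean, cut at about 25% in these data; inconclusive = mean inhibition reaches that limit but some replicates miss it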;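 note: 0% = plate neutral control median and 100% = total signal loss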
E-selectin induc – induces E-selectin expression in human endothelial cells; P16581; HUVEC E-selectin immunofluorescence imaging; normalized: neutral wells 0, TNF-alpha wells 100; activation, % at 7.58 µM; 260,000 tested, 0.37% active;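 active = mean E-selectin-positive cell signal at least 10% of the positive control, reached in at least 60% of replicates, without over 20% cell loss; inconclusive = no rule given, readout overlaps actives, possibly toxicity-flagged; inactive = the rest, including those meeting only one limit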
Target sequence (P16581 whole entry, looked up): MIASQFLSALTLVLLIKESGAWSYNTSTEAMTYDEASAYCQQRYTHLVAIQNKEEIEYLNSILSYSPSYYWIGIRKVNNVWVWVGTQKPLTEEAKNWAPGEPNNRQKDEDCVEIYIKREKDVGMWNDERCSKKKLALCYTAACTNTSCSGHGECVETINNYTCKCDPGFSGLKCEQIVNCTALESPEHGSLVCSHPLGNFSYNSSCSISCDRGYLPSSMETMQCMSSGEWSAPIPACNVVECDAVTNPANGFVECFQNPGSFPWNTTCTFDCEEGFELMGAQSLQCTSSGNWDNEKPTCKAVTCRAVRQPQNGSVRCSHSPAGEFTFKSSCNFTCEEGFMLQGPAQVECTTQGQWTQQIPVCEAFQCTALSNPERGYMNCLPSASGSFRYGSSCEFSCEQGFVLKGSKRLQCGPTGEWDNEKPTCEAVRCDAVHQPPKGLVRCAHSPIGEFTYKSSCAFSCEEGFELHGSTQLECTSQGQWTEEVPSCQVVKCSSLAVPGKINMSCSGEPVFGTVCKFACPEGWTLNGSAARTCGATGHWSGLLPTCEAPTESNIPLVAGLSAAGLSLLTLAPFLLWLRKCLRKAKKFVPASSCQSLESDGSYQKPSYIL
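Test system: HUVEC | Signal: Immunofluorescence imaging | Read-out: Percent E-selectin-positive cells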
GSIS activator – primary screen for activators of insulin secretion dependent on glucose, INS-1E cells, GLuc reporter luminescence. INS-1E GLuc reporter insulin secretion, 2-3 h. activation, % at 16.6 µM. 370,000 tested, 0.61% active. AID 743287;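 active = lowest replicate activation of at least 40%, so every replicate reaches that level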;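 note: 0% = median of neutral control wells and 100% = median of IBMX positive control wells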
RAD52 anneal inh – RAD52 (human) annealing inhibition. P43351. recombinant RAD52 DNA annealing, FRET fluorescence. inhibition, % at 18.7 µM. 360,000 tested, 0.46% active;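 active = every replicate showing at least 50% inhibition; inconclusive = mean inhibition at least 50% but not in every replicate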
RAD52 DNA ctr – counter-screen for RAD52 inhibitors: DNA binding compounds; Salmon sperm DNA/acridine orange FP displacement; shares compounds with RAD52 anneal inh; AID 652128; AC50, µM; 1,000 tested, 8% active;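 active = fitted half-maximal concentration for signal loss at or below twice the highest dose tested, in every separate run, actives reach about 64 µM in these data; inconclusive = runs disagree, or flat partial signal loss, or poor fit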
* marks the source's active call; other numbers are inactive results; i = inactive; ? = inconclusive; · = not tested or not shown. An excerpt weighted towards active compounds, which were near 2.6% of everything screened.

SMILES	RAD54 branch	Ecoli rRNA inh	AF4-AF9 inh	E-selectin induc	GSIS activator	RAD52 anneal inh	RAD52 DNA ctr
O=C(Nc1ccncc1)c1cccc2ccccc12	8	5	-1	·	-2	11	·
CCN(Cc1ccncc1)Cc1ccc(OC)cc1OC	0	5	0	7	18	99*	i
Nc1ccc(NC(=O)CCN2CCOCC2)cc1	3	24	-3	1	-6	60*	i
CN1CCN(CCCNCc2cn(CCC#N)c3ccccc23)CC1	15	16	25*	·	8	63*	i
COC(=O)C(C)Sc1nc2c(cnn2-c2ccccc2)c(=O)[nH]1 (stereo unspecified)	6	-2	1	·	22	-2	·
CCCNC(=O)N(C)C[C@@H]1Oc2ncc(C#Cc3ccncc3)cc2C(=O)N([C@@H](C)CO)C[C@@H]1C	4	8	-4	2	-25	-5	·
COc1ccc(N=Nc2c(C)n[nH]c2C)cc1	-15	-16	8	0	12	1	·
CCc1csc(N2[C@H](C#N)[C@H](c3ccc(-c4ccc(F)cc4)cc3)[C@@H]2CO)n1	-1	2	0	1	18	-29	·
N#Cc1cc2cc3c(cc2nc1NCCNC(=S)NCCCN1CCOCC1)OCO3	·	1	-3	3	7	72*	i
COc1cc(/C=C2\SC(=O)N(CCN)C2=O)ccc1OS(=O)(=O)c1cc(C)ccc1C	·	-48	11	-2	-6	84*	i
Cc1noc(C)c1S(=O)(=O)N(C)C[C@H]1Oc2ccc(NC(=O)c3ccncc3)cc2C(=O)N([C@H](C)CO)C[C@@H]1C	·	7	·	·	20	·	·
C[C@H]1CN([C@@H](C)CO)C(=O)c2cccc(NC(=O)C3CCCCC3)c2O[C@@H]1CN(C)Cc1ccccc1	-12	1	4	-1	-5	11	·
COc1cccc(-c2ccc(CC[C@H]3O[C@H]4CC[C@H](CO)O[C@H]4C[C@@H]3NC(=O)c3cnccn3)cc2)c1	·	·	-1	·	·	-3	·
CN(C)CCCNc1nc2cc(-c3ccsc3)sc2c(=O)n1C	32	16	-2	3	-6	52*	i
COc1ccc2sc3cccc(NCCN(C)C)c3c(=O)c2c1	·	-6	19	0	2	58*	39µM*
O=C(Nc1ccccc1F)N[C@H]1CC[C@H](CCNS(=O)(=O)c2ccc(Cl)cc2)O[C@@H]1CO	-6	-3	1	2	-1	6	·
CC(C)=N/N=C(/c1ccc([N+](=O)[O-])cc1)C12CN3CN(CN(C3)C1)C2	·	10	20	·	10	95*	i
C1CCCCCC(NCCN2CCNCC2)CCCCC1	·	-2	·	1	84	64*	i
c1ccc(CN2CCN(c3ncccn3)CC2)cc1	0	9	-4	0	-12	1	·
COc1ccc(N)cc1NC(=O)CN1CCCC1	43	9	16	·	-1	79*	i
CCN(CC)CCNC(=S)Nc1ccc2nc(N3CCCC3)cc(C)c2c1	·	22	9	·	14	76*	i
CN(C)CC(=O)Nc1ccc2c(c1)[C@@H]1C[C@@H](CC(=O)N3CCCCC3)O[C@H](CO)[C@@H]1O2	·	4	1	0	5	·	·
COc1ccc(/C=N/NC(=O)c2ccncc2)cc1OC	13	11	-2	1	35	-9	·
C[C@@H]1CN([C@@H](C)CO)C(=O)c2cc(NS(=O)(=O)c3ccc(F)cc3)ccc2O[C@@H](C)CCCCO[C@@H]1CN(C)C(=O)CCCN(C)C	5	2	2	0	7	7	·
Cc1ccc(Cn2nnc3c(=O)n(CC(=O)OCc4ccccc4)cnc32)cc1	0	-1	5	·	5	-13	·
SMILES	RAD54 branch	Ecoli rRNA inh	AF4-AF9 inh	E-selectin induc	GSIS activator	RAD52 anneal inh	RAD52 DNA ctr
CCCc1cn(CC[C@H]2CC[C@H](NC(=O)Nc3ccccc3F)[C@@H](CO)O2)nn1	-2	-2	1	0	6	-3	·
CCN1CCN(c2ncnc3c2c(-c2ccccc2)cn3-c2ccc(F)cc2)CC1	·	7	13	0	13	9	·
CN(C)CCN(C)Cc1ccccc1Sc1cccc2ccccc12	12	-58	36*	·	8	52*	i
C[C@H](CO)N1C[C@H](C)[C@H](CN(C)S(=O)(=O)c2cccc(F)c2)Oc2ncc(C#CC3CCCCC3)cc2C1=O	5	4	1	-3	-9	4	·
C[C@@H]1CCCCO[C@@H](CN(C)C(=O)CCC(F)(F)F)[C@@H](C)CN([C@H](C)CO)C(=O)c2cc(NC(=O)Nc3ccc4c(c3)OCO4)ccc2O1	-20	4	3	0	5	-3	·
Cc1ccc(-c2c[n+](CC(=O)Nc3nc(-c4ccc(F)cc4)cs3)c3n2CCC3)cc1	41	-59	17	0	-67	58*	i
COc1ccc(NC(=O)O[C@@H](C)[C@@H]2CN3CCc4c([nH]c5ccc(-c6ccc(OC)cc6)cc45)[C@@H]3C[C@@H]2N(C)C(=O)Nc2ccc(OC)cc2)cc1	-4	-27*	2	0	-2	53*	i
CC(=O)c1c(NCCc2ccccc2)nc(=S)n(-c2ccccc2)c1C	·	-12	3	5	6	58*	i
CCCNC(=O)C[C@@H]1CC[C@@H]2[C@H](COC[C@@H](O)CN2C(=O)CC)O1	5	-2	-2	0	5	-19	·
C[N+]1(CC(=O)NNc2c3ccccc3nc3ccccc23)CCOCC1	·	-12	-8	-1	0	101*	9µM*
CN(C)CCCNC(=O)[C@@H]1[C@@H](CO)[C@@H]2Cn3c(ccc(-c4ccc(F)cc4)c3=O)[C@H]1N2C	9	1	-1	0	35	-3	·
COCCCNC(=S)Nc1ccc2nc(N3CCOCC3)cc(C)c2c1	6	-18	4	0	-5	-7	·
Cc1cccc(-c2ccc3[nH]c4c(c3c2)CCN2C[C@H]3[C@H](C)ON(C)[C@H]3C[C@@H]42)c1	0	3	39*	0	13	60*	i
CCC(=O)Nc1ccc2c(c1)OC[C@H](C)N(CC1CCOCC1)C[C@@H](C)[C@H](OC)CN(C)C2=O	-18	1	1	0	0	-5	·
Cc1ccc(Cn2c(N/N=C/c3ccncc3)nc3c2c(=O)n(C)c(=O)n3C)cc1	11	-10	9	0	·	-7	·
CCOC(=O)c1c(CSCc2ccccc2)oc2ccc(O)c(CN(C)C)c12	24	-26	23	·	-52	61*	i
C[C@@H]1CN([C@H](C)CO)C(=O)Cc2cc(NC(=O)Nc3ccccc3)ccc2O[C@H]1CN(C)C(=O)Nc1ccc(C(F)(F)F)cc1	5	-4	·	0	-1	·	·
CCN(Cc1cc(OC)c(OC)c(OC)c1)S(=O)(=O)c1ccccc1Br	·	-32	6	0	-3	-6	·
C#CCOCCOCCOCCNc1nc(N2CCN(C(=O)[C@H](CCCCN)n3cc([C@@H](N)[C@H](C)CC)nn3)CC2)nc(N2CCN(C(=O)[C@H](CCCCN)n3cc([C@@H](N)CC(N)=O)nn3)CC2)n1	-20	7	60*	0	23	54*	i
COc1cc2cc(-c3ccc(OC)c(OC)c3C)nc(N)c2cc1OC	45	-18	13	1	-25	61*	i
